We go through five compounds from ChEMBL document CHEMBL1137143, “Synthesis of C8-linked pyrrolo[2,1-c][1,4]benzodiazepine-acridone/acridine hybrids as potential DNA-binding agents” (Bioorg Med Chem Lett, 2004).

Structures are written as SMILES. Bounds are passed on as bounds.

For experiment [1], the system named is Nucleic Acid. As to the kind of experiment: (§1) DNA-binding ability was determined by thermal denaturation method using calf thymus (CT) DNA; expressed as Delta Tm after 18 hr. The format is functional. The note with it: Bos taurus. In a few lines: (§2)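 Thermal melting of CT-DNA, 100 µM, with ligand at 20 µM (1:5 PBD:DNA molar ratio) in 10 mM sodium phosphate + 1 mM EDTA, pH 7.00; incubated at 37 °C for 0 h or 18 h before melting. ΔTm taken relative to DNA alone, whose Tm is a mean of 10 separate determinations.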

Experiment [2] deals with Nucleic Acid. Nature of the experiment: (§3) DNA-binding ability was determined by thermal denaturation method using calf thymus (CT) DNA; expressed as Delta Tm after 0 hr. Format: functional. The note with it: Bos taurus. Summed up:
as §2

The species entered for experiment [3] is Bos taurus. The description is as §3. The format is functional, organism-based. In a few lines: as §2
Experiment [4] is filed under the species Bos taurus. Described as §1. The format is functional, organism-based. In a few lines: as §2
The subject of the next experiment is UACC-62. Nature of the experiment: In vitro cytotoxicity was determined against UACC-62 cell line. The format is functional. The conditions noted are these: Homo sapiens, read-out: LC50 (the source's name).
A further experiment has as its system NCI-H23. As to the kind of experiment: In vitro cytotoxicity was determined against NCI-H23 cell line. Format: functional. The note with it: Homo sapiens, read-out: LC50 (the source's name).
In the next experiment the test system is M14. Nature of the experiment: In vitro cytotoxicity was determined against M14 cell line. Format: functional. The conditions noted are these: Homo sapiens, read-out: LC50 (the source's name).
Another experiment concerns A498. As to the kind of experiment: In vitro cytotoxicity was determined against A498 cell line. The format is functional. The conditions noted are these: Homo sapiens, read-out: LC50 (the source's name).

In the case of `COc1cc2c(cc1OCCNC(=O)c1cccc3cc4ccccc4nc13)N=C[C@@H]1CCCN1C2=O`, the figures for the ΔTm in the experiment with Nucleic Acid [1] and with Nucleic Acid [2] were 5 °C and 3.1 °C, respectively.
In the same order, the values of `COc1cc2c(cc1O)N=C[C@@H]1CCCN1C2=O` are 0.7 °C and 0.4 °C.
In the same order, the values of `COc1cc2c(cc1OCCCNC(=O)c1cccc3cc4ccccc4nc13)N=C[C@@H]1CCCN1C2=O` are 7.7 °C and 5.9 °C.
For `COc1cc2c(cc1OCCNC(=O)c1cccc3c(O)c4ccccc4nc13)N=C[C@@H]1CCCN1C2=O`, the ΔTm – broadly, the change in melting temperature against a reference sample – is 4.7 °C in the experiment filed under Bos taurus [3], 5.7 °C with Nucleic Acid [1], 5.7 °C in the experiment listed under Bos taurus [4] and 4.7 °C in the experiment on Nucleic Acid [2].
As for `COc1cc2c(cc1OCCCNC(=O)c1cccc3c(O)c4ccccc4nc13)N=C[C@@H]1CCCN1C2=O`, the ΔTm in the experiment with Nucleic Acid [1] turned out to be 12.5 °C; in the experiment with Nucleic Acid [2] it was 11 °C. In addition, the CC50 in the experiment with UACC-62 was less than 0.01 µM; with NCI-H23, 0.07 µM; in the experiment on M14 it was less than 0.01 µM; in the experiment with A498 it was 0.05 µM.
